# Assay results: ChEMBL document CHEMBL3286121, “Synthesis of 5-methyl phenanthridium derivatives: a new class of human DOPA decarboxylase inhibitors” (Bioorg Med Chem Lett, 2014)
# Target: T1, Aromatic-L-amino-acid decarboxylase (Homo sapiens, UniProt P20711)
# T1 sequence (P20711 whole entry): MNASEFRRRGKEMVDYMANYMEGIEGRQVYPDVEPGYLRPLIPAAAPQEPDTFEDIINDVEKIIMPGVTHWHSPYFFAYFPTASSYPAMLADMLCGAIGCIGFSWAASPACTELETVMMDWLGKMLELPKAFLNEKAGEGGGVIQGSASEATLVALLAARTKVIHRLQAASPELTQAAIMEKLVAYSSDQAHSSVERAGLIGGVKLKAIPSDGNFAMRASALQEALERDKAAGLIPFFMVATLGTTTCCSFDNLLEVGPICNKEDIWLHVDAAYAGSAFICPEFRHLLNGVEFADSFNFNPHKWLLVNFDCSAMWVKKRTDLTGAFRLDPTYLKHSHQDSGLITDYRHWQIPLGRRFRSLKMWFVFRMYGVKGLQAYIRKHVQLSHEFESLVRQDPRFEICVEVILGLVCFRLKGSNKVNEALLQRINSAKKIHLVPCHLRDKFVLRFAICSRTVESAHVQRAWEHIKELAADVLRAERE
# Experiment: Inhibition of recombinant human DOPA decarboxylase assessed as inhibition of dopamine production after 30 mins by HPLC method
# Conditions: not given; call rule not given here
# How it was run: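 Recombinant human enzyme reacted with L-DOPA (1 mM final) and PLP cofactor in pH 6.8 buffer, enzyme […] final, with or without compound, 37 °C for 30 min; stopped by heating at 100 °C for 2 min. Dopamine formed quantified by HPLC, 0.2% formic acid/methanol 9:1 eluent, UV 280 nm. IC50 from dose-response curves, 6 concentrations, each in duplicate.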
row,Structure (SMILES),IC50
1,COc1ccc2cc3[n+](cc2c1OC)CCc1cc2c(cc1-3)OCO2 [BERBERINE],Not Active
2,CN1Cc2c(ccc3c2OCO3)-c2ccc3cc4c(cc3c21)OCO4 [DIHYDROSANGUINARINE],Not Active

# Same assay, conditions: read-out: IC50
row,Structure (SMILES),IC50 [µM]
1,COc1ccc2c(c1)c1cc(OC)c(OC)cc1c[n+]2C,1170
2,COc1cc2c[n+](C)c3ccccc3c2cc1OC,3500
3,COc1cc2c[n+](C)c3ccc(F)cc3c2cc1OC,2690
4,COc1cc2c[n+](C)c3ccc(Cl)cc3c2cc1OC,1390
5,COc1cc2c[n+](C)c3ccc(C)cc3c2cc1OC,1490
6,COc1ccc2c(c1)c[n+](C)c1ccccc21,950
7,COc1ccc2c(c1)c[n+](C)c1ccc(Cl)cc21,930
8,COc1ccc2c(c[n+](C)c3c4cc5c(cc4ccc23)OCO5)c1OC [CHELERYTHRINE],1280
9,COc1cc2c[n+](C)c3c4cc5c(cc4ccc3c2cc1OC)OCO5 [NITIDINE],1340

# Next, values leading:
row,IC50 [µM],Structure (SMILES)
1,190,COc1ccc2c(c1)c[n+](C)c1ccc(OC)cc21
2,120,COc1ccc2c(c1)c[n+](C)c1ccc(O)cc21
3,400,C[n+]1cc2ccccc2c2ccccc21
4,570,COc1ccc2c(c1)c[n+](C)c1ccc(F)cc21
5,600,COc1ccc2c(c1)c[n+](C)c1ccc(C)cc21
6,200,C[n+]1cc2c3c(ccc2c2ccc4cc5c(cc4c21)OCO5)OCO3 [SANGUINARIUM CHLORIDE]
